Assay results taken from ChEMBL document CHEMBL4513216, “Probing the Open Global Health Chemical Diversity Library for Multistage-Active Starting Points for Next-Generation Antimalarials” (ACS Infect Dis, 2020).

Assay: Toxicity liver stage against HepG2, at 10uM
Type: cell-based
Parameters: test concentration 10 uM, cell line HepG2-A16-CD81EGFP
Details: human, HepG2-A16-CD81EGFP cells; read-out: INHIBITION
Method in brief: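 Uninfected HepG2-A16-CD81EGFP cells, 3 × 10^3 per well, 1536-well, plated on prespotted compound at 10 μM final, parasite-free screening media added to match infected plates; puromycin 10 μM positive, DMSO 0.5% negative; run in parallel with 48 h PbLuc assay at 37 °C, 5% CO2; viability by CellTiter-Glo luminescence, normalized to controls.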

SMILES	cytotoxicity at 10 µM [%]
Cc1ccc(-c2noc([C@@H]3C[C@H](NC(=O)NC(C)C)CN3C)n2)cc1	3.31
CN(CC(=O)N1CCc2[nH]c3ccccc3c2C1)CC1OCCO1	-1.63
O=c1c(NCCNCCO)c(N2CCN(c3ccc(F)cc3)CC2)c1=O	-5.46
CC(C)C(=O)Nc1ccc(Oc2ccc3c(c2)OCO3)nc1	-12.4
Cc1nc(C(=O)N2CCN(S(C)(=O)=O)CC2)c(-c2ccccc2Cl)s1	4.37
CCS(=O)(=O)NCC(Cc1cccc(F)c1)N1CCNC1=O (stereo not given)	-1.89
NCc1cnc(Nc2ccccc2)nc1	8.55
CC(C)Nc1nc2c(c(NC3CC3)n1)CCN(C1CCOCC1)CC2	12.3
COCC1COCCC12CCN(C(=O)CC1=CCCCC1)CC2 (stereo not given)	-1.86
CN1CCN(CCO)C(=O)C12CCN(c1nccs1)CC2	3.88
c1cnc(NCc2n[nH]c3c2CCN(Cc2cccnc2)C3)nc1	-7.15
CCOCC1CN(Cc2ccc3c(c2)OCO3)Cc2ncn(C)c21 (stereo not given)	5.61
O=c1cc2c(nn1CN1CCN(c3cccc(Cl)c3)CC1)CCC2	-3.19
CCn1nccc1CNc1[nH]cnc2nncc1-2	3.15
CCn1cc(CCC(=O)NCc2csc(C3CC3)n2)c(C)n1	-8.78
Cc1nn(C)cc1CN1CCCC1c1cccc(Nc2nccs2)n1 (stereo not given)	4.25
CC(C(=O)N1CCCCC1)n1nc(-c2cccs2)cc(N)c1=O (stereo not given)	10.8
Cc1nc(C)n(CCNC(=O)C2(C)CC(c3ccccc3)=NO2)n1 (stereo not given)	7.92
Cc1c(CCC(=O)N2CCCC2c2ccnc(N(C)C)c2)cnn1C (stereo not given)	0.469
Cc1cn[nH]c1C1COCCN1S(=O)(=O)c1cn[nH]c1 (stereo not given)	-24.6
CN(C)c1nccc(C2CCCN(C(=O)CO)C2)n1 (stereo not given)	-29.1
O=C(CCc1cc(Cl)no1)N1CCC(c2cc3ncccc3cn2)CC1	4.76

SMILES	cytotoxicity at 10 µM [%]
Cc1n[nH]c(C)c1-c1nccnc1CC1CCCN(C)C1 (stereo not given)	-18.3
O=C(Cc1ccc(F)cc1)N1CCCC(c2n[nH]c3nccnc23)C1 (stereo not given)	4.59
CCc1nnsc1C(=O)N(C)Cc1nnc2n1CCC2	-0.862
O=C(Nc1cn[nH]c1)N1CCN(CCSc2ccccc2)CC1	4.32
N#Cc1ncn(CC(=O)N2CCCC2c2cccs2)n1 (stereo not given)	-21.7
O=C(CN1CCCc2sccc2C1=O)NC1CCc2nccn2C1 (stereo not given)	16.1
Cc1csc(-c2cccc(NC(=O)N3CCOCC3)c2)n1	-6.35
CS(=O)(=O)CCn1ccc(NC(=O)Cc2c[nH]c3ccccc23)n1	2
CCN(C(=O)CN1CCN(CC(C)O)CC1)C1=CCCCC1 (stereo not given)	8.67
COc1cc(NC2CCCN(c3ncccn3)C2)cc(OC)c1 (stereo not given)	-16
COC(=O)c1ccc(CN2CCN(Cc3nc(C)no3)CC2)s1	4.07
N#Cc1cccnc1NCCNC(=O)NCCSC(F)(F)F	1.2
CC(Oc1ccc(F)cc1)C(=O)N(CC(N)=O)C1CCCC1 (stereo not given)	0.217
CN1CCN(C(=O)c2csnn2)c2ccccc21	-1.15
Cc1noc(CS(=O)(=O)c2cc(F)ccc2F)n1	-0.23
CC(Nc1nc2c(cnn2C)c(=O)[nH]1)c1ccc(F)cc1 (stereo not given)	16.6
Cc1cc(CN(C)CC2CCCCC2)no1	13.2
O=C(c1cc(-n2cccn2)ccn1)N1CCOc2ccc(F)cc21	1.26
NC(=O)CCN(C(=O)CSc1ccc(F)cc1)c1ccc(F)cc1	-2.17
CC1CCN(C)c2ccccc2N1C(=O)c1ccnc(-n2cncn2)c1 (stereo not given)	2.37
CC(C)c1nc(C2CCCN(c3nccc(N4CCCC4)n3)C2)no1 (stereo not given)	27.6
O=C(NCc1ccccn1)NC1CCCN(c2ncccn2)C1 (stereo not given)	6.21

SMILES	cytotoxicity at 10 µM [%]
COCCCC(=O)N(CCC(=O)O)Cc1ccc(F)c(F)c1	4.91
Cc1ncc(Cl)c(C(=O)N2CC(=O)N(C)c3ccccc32)n1	5.35
CCc1cnccc1C(=O)NC1CCN(Cc2ccccc2F)CC1	-4.35
CC(C)OCc1noc(C2CCCOC2)n1 (stereo not given)	5.31
Cn1cc(C2CCCN2C(=O)Cn2ccc3ccccc32)cn1 (stereo not given)	5.08
CCOc1ccccc1CNC(=O)c1cnn(CC)c1C(F)(F)F	3.67
Cc1nnc(CN(Cc2cccc(Cl)c2)C(C)C)o1	1.69
Cc1ccc(C)c(C(O)CN(C)Cc2nnc3ccccn23)c1 (stereo not given)	-13.8
COCC(NC(=O)NCc1sc(C)nc1C)c1ccco1 (stereo not given)	6.75
CCN(CC)C(=O)CNS(=O)(=O)c1cc(Br)ccc1F	-45.9
CC(CS(C)(=O)=O)NCc1cc(Cl)ccc1F (stereo not given)	-46.6
CCCn1nnnc1CN(C)C(C)c1ccc(C)cc1 (stereo not given)	-3.21
Cc1ccc(C(=O)NC(CN2CCCC2=O)c2ccccc2)c(=O)[nH]1 (stereo not given)	-2.23
COc1cccc(CCNS(=O)(=O)c2ccc(NC(C)=O)cc2)c1	1.54
CNC(=O)C1Cn2ccnc2C2(CCN(C(=O)NC3CCCC3)CC2)O1 (stereo not given)	-104
CNC(=O)N1CC[C@@H]2CN(Cc3ccccc3)S(=O)(=O)[C@@H]2CC1	-96.6
Cn1cc(C[C@H]2[C@H](O)CCN2Cc2ccc3c(c2)OCO3)cn1	-80.5
Cc1nnc([C@@H]2CC[C@@H]3[C@@H](CCN3S(=O)(=O)C3CC3)O2)o1	-77
CCC1COC2(CCN(C(=O)c3ccco3)CC2)C1 (stereo not given)	-65.4
O=C(c1cnccn1)N1CC[C@H]2[C@@H]1CCC(=O)N2c1cccnc1	-81.6
Cc1ccc(-c2cn(C3CCN(C(=O)[C@H]4CCCO4)CC3)nn2)cc1	-8.93
COc1cccc(CNC(=O)N2CCCC(Cn3cc(CN)nn3)C2)c1 (stereo not given)	-2.07

SMILES	cytotoxicity at 10 µM [%]
Cc1ccccc1N1CCCN(C(=O)CN2C(=O)OC[C@@H]2C(C)C)CC1	4.02
Cc1noc(C)c1-c1n[nH]c2c1CN(S(=O)(=O)c1cccnc1)CC2	-11
Cc1nc2c(c(=O)n1C)CCN(C(=O)Cn1cccc1)CC2	-2.18
CCCSc1ncc(C2CC(=O)NCc3nc4ccccn4c32)cn1 (stereo not given)	-6.53
COc1cc(C)c(CN2CCC3(CC2)[C@H](O)C[C@@H]3OCCN)cc1C	13.6
CCc1nc(CCn2cc(-c3nccn3C)nn2)no1	-55.3
CCN(CC)S(=O)(=O)NC1CCCc2nc(-c3ccccc3)ncc21 (stereo not given)	17.2
CCOc1ccc(C2CC(=O)NCc3nc(N)sc32)cc1CO (stereo not given)	-6.33
COc1ccc(OC2CCN(C(=O)[C@@H](N)Cc3c[nH]cn3)CC2)cc1	0.653
CN(C)CC1(O)CCN(C(=O)c2cnc(-c3ccccn3)nc2)C1 (stereo not given)	4.82
CC(C)(C(=O)N1CCCC(OCc2cccnc2)C1)n1cccc1 (stereo not given)	-4.06
CC(=O)c1cnc(NCCN2CCCC(c3ccccc3)C2)nc1C (stereo not given)	-3.44
CCNC(=O)[C@@H]1C[C@@H](NC(=O)Cc2ccncc2)CN1Cc1ccsc1	-0.368
Cc1[nH]nc(CCC(=O)N2CCCC(OCc3cccnc3)C2)c1C (stereo not given)	-5.07
CC1CN(CC(=O)NCc2ccccc2)CCN1Cc1nccn1C (stereo not given)	-16.2
Cc1ccc(NC(=O)C2CSCN2C(=O)c2cnccn2)cc1C (stereo not given)	-8.3
Cc1cccc(-c2nc(C)nn2CC(=O)NC2CCCC2)c1	-12.5
CC(=O)N1CCC[C@H]1C(=O)NCCOc1cccc(Cl)c1	-8.78
COc1ncccc1CNC(=O)c1cccnc1O	-4.02
Cc1c(F)cc(C(=O)O)cc1S(=O)(=O)Nc1cccc(C(F)F)c1	-1.35
Cn1cc(CN2CCCN(C(=O)c3cc[nH]n3)CC2)cn1	-8.72
CCn1cc(NC(=O)NCC(O)COc2cccc(F)c2)cn1 (stereo not given)	-2.86

SMILES	cytotoxicity at 10 µM [%]
O=C(Nc1cnn(CCN2CCOCC2)c1)c1cc(F)ccc1F	-8.8
CCn1ccnc1CN1CCN(CCOc2cccc(C#N)c2)CC1	-6.95
COc1ccc(CN(Cc2cnc(N)nc2)CC2CCCO2)c(OC)c1 (stereo not given)	-0.438
Cn1cc(CN2C[C@H]3CCC[C@@H](CNc4nccn4C)[C@H]3C2)cn1	10.9
Cc1ccc(C(=O)N2CC[C@H]3[C@@H]2CCC(=O)N3c2cccnc2)o1	-106
Cc1ccc(CN2CCCn3nnc(COCC4CC4)c3C2)s1	-6.51
O=S(=O)(c1cccs1)N1CCCn2nnc(CN3CCCCC3)c2C1	-17.5
COc1ccc(CN2C[C@@H]3OCCN(C)[C@@H]3C2)cc1	-74.8
CC1c2ncc(Cn3cccn3)n2CCN1c1ncccn1 (stereo not given)	-108
O=C(c1ccncc1)N1CC[C@@H]2CN(C3CCOCC3)CCO[C@@H]2C1	-110
O=C1[C@H]2CN(Cc3ccc(F)cc3)C[C@H]2CN1c1ccsc1	-87.8
Cc1cccc(CN2CCC3(CCC(CC(=O)N(C)C)CC3)CC2)n1	-113
Cc1ccc(CN2CC[C@@H](O)[C@@H]2Cc2cnn(C)c2)o1	-71
CC[C@@H]1N(Cc2ccsc2)CCC[C@]12CCC(=O)N2C	10
Cc1nnc([C@]23COC[C@H]2CN(Cc2cnn(C)c2)C3)o1	-3.77
Cc1cc2c(=O)n3c(nc2s1)CCN(Cc1c[nH]cn1)CC3	-17.6
Cn1cc(C(=O)NCc2cncc3c2CCNC3)cn1	-91.6
CCOCC(=O)N1CCc2c(CN(C)C)nn(C(C)C)c2C1	-2.63
Cn1cncc1CNC1CC2(CCN(S(C)(=O)=O)CC2)c2ccccc21 (stereo not given)	1.55
CCS(=O)(=O)N1CCC2(CCC(N3CCCC3)c3ccccc32)CC1 (stereo not given)	0.257
Cc1ccc(CN2CC[C@@H]3[C@@H](CO[C@H]3CN3CCN(C)CC3)C2)cc1	-2.74
O=C(Cn1c(=O)[nH]c2cn(-c3ccccc3)c(=O)n21)Nc1ccccc1	18.6
